Measurements published in ChEMBL document CHEMBL1141839, “Antifungal jujubogenin saponins from Colubrina retusa” (1999).
≈ marks a conversion by molar mass, not a printed value. Calls of active or inactive are those of the source. No cut-off for these calls is given here.

What was measured:
Aspergillus fumigatus [1] = assay: Antifungal activity against Aspergillus fumigatus after 48 hrs; format: functional
Method in brief: (§1)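 A. fumigatus spores gently scraped from fungal growth and used as inoculum in a 96-well adaptation of the NCCLS protocol. Pure compounds at final 50, 10 and 2 μg/mL. Incubated 48 h at 30 °C, with growth read at each concentration. MIC is the lowest tested concentration without growth. Amphotericin B positive control.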

Candida albicans [2] = assay: Antifungal activity against Candida albicans after 24 hrs; format: functional
Method in brief: (§2)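 Modified NCCLS broth microdilution in 96-well format. C. albicans grown in SDB to the desired density and seeded into wells. Pure compounds tested at final 50, 10 and 2 μg/mL. Incubated 24 h at 37 °C, with growth scored at each level. MIC is the lowest tested concentration with no growth. Amphotericin B served as positive control.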

Cryptococcus neoformans [3] = assay: Antifungal activity against Cryptococcus neoformans after 48 hrs; format: functional
Method in brief: (§3)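 C. neoformans grown in Mycophil broth to the desired density, then seeded into 96-well plates (modified NCCLS microdilution). Pure compounds added at final 50, 10 and 2 μg/mL. Incubation 48 h, 30 °C, with growth assessed per concentration. MIC is the lowest tested level showing no growth. Amphotericin B positive control.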

Candida albicans [4] = assay: Antifungal activity against Candida albicans at 2 ug/mL after 24 hrs; format: functional, organism-based; method in brief: as §2
Aspergillus fumigatus [5] = assay: Antifungal activity against Aspergillus fumigatus at 2 ug/mL after 48 hrs; format: functional, organism-based; method in brief: as §1
Cryptococcus neoformans [6] = assay: Antifungal activity against Cryptococcus neoformans at 2 ug/mL after 48 hrs; format: functional, organism-based; method in brief: as §3

Work on `CC(C)=C[C@H]1C[C@](C)(O)[C@@H]2[C@H]3CC[C@@H]4[C@@]5(C)CC[C@H](O[C@@H]6OC[C@H](O)[C@H](O[C@@H]7O[C@H](CO)[C@@H](O)[C@H](O)[C@H]7O)[C@H]6O[C@@H]6O[C@@H](CO)[C@H](O)[C@H]6O)C(C)(C)[C@@H]5CC[C@@]4(C)[C@@]34CO[C@@]2(C4)O1` yielded an MIC (Aspergillus fumigatus [1]) of 50 µg/mL (≈ 55.6 µM), an MIC (Candida albicans [2]) of 50 µg/mL (≈ 55.6 µM) and an MIC (Cryptococcus neoformans [3]) of 50 µg/mL (≈ 55.6 µM).

For `CC(C)=C[C@H]1C[C@](C)(O)[C@@H]2[C@H]3CC[C@@H]4[C@@]5(C)CC[C@H](O[C@@H]6OC[C@H](O)[C@H](O[C@@H]7O[C@H](CO)[C@@H](O)[C@H](O)[C@H]7O)[C@H]6O[C@@H]6O[C@@H](COC(=O)CC(=O)O)[C@H](O)[C@H]6O)C(C)(C)[C@@H]5CC[C@@]4(C)[C@@]34CO[C@@]2(C4)O1`, the Activity (Aspergillus fumigatus [1]) was “inactive”, the Activity (Candida albicans [2]) was “inactive” and the Activity (Cryptococcus neoformans [3]) was “inactive”.

`C[C@@H]1[C@H](O)[C@@H](C)/C=C/C=C/C=C/C=C/C=C/C=C/C=C/[C@H](O[C@@H]2O[C@H](C)[C@@H](O)[C@H](N)[C@@H]2O)C[C@@H]2O[C@](O)(C[C@@H](O)C[C@@H](O)[C@H](O)CC[C@@H](O)C[C@@H](O)CC(=O)O[C@H]1C)C[C@H](O)[C@H]2C(=O)O` was tested, and the Activity (Candida albicans [4]) was “Active”, the Activity (Aspergillus fumigatus [5]) was “Active” and the Activity (Cryptococcus neoformans [6]) was “Active”.

Compound `CC(C)=C[C@H]1C[C@](C)(O)[C@@H]2[C@H]3CC[C@@H]4[C@@]5(C)CC[C@H](O[C@@H]6OC[C@H](O)[C@H](O[C@@H]7O[C@H](CO)[C@@H](O)[C@H](O)[C@H]7OC(=O)/C=C/c7ccc(O)cc7)[C@H]6O[C@@H]6O[C@@H](CO)[C@H](O)[C@H]6O)C(C)(C)[C@@H]5CC[C@@]4(C)[C@@]34CO[C@@]2(C4)O1` has an MIC (Aspergillus fumigatus [1]) of over 50 µg/mL, an MIC (Candida albicans [2]) of over 50 µg/mL and an MIC (Cryptococcus neoformans [3]) of 50 µg/mL (≈ 47.8 µM).
